The test system of data set [1] is Kidney. Description: Biodistribution in Sprague-Dawley rat kidney assessed per gram of tissue at 1 MBq, iv after 0.25 hrs. In kind it is ADME, organism-based. The settings on record: in vivo. The gist of the method: (§1)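 Male SD rats aged 8-10 weeks got 1 MBq [18F]tracer by tail vein in 0.1 mL. Groups of n = 4 were killed (CO2, then cervical fracture) at 0.25, 0.5, 1 and 4 h. Organs were weighed and gamma counted against a diluted standard of the injectate. Results are %ID per gram wet tissue, mean with standard deviation.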

Data set [2] relates to Kidney. Description: Biodistribution in Sprague-Dawley rat kidney assessed per gram of tissue at 1 MBq, iv after 0.5 hrs. In kind it is ADME, organism-based. The following applies: in vivo. The method, boiled down:
as §1

The test system of data set [3] is Kidney. Description: Biodistribution in Sprague-Dawley rat kidney assessed per gram of tissue at 1 MBq, iv after 1 hr. In kind it is ADME, organism-based. The following applies: in vivo. The gist of the method:
as §1

Data set [4] relates to Kidney. Description: Biodistribution in Sprague-Dawley rat kidney assessed per gram of tissue at 1 MBq, iv after 4 hrs. In kind it is ADME, organism-based. The following applies: in vivo. The method, boiled down:
as §1

The test system of data set [5] is Heart. Description: Biodistribution in Sprague-Dawley rat heart assessed per gram of tissue at 1 MBq, iv after 0.25 hrs. In kind it is ADME, organism-based. The following applies: in vivo. The gist of the method: as §1
Data set [6] concerns Heart. Nature of the data set: Biodistribution in Sprague-Dawley rat heart assessed per gram of tissue at 1 MBq, iv after 0.5 hrs. In kind it is ADME, organism-based. The following applies: in vivo. The method, boiled down: as §1
Data set [7] relates to Heart. Nature of the data set: Biodistribution in Sprague-Dawley rat heart assessed per gram of tissue at 1 MBq, iv after 1 hr. Format: ADME, organism-based. The following applies: in vivo. The method, boiled down:
as §1

The test system of data set [8] is Heart. Nature of the data set: Biodistribution in Sprague-Dawley rat heart assessed per gram of tissue at 1 MBq, iv after 4 hrs. Format: ADME, organism-based. The settings on record: in vivo. The method, boiled down: as §1
The subject of data set [9] is Lung. Nature of the data set: Biodistribution in Sprague-Dawley rat lungs assessed per gram of tissue at 1 MBq, iv after 0.25 hrs. The settings on record: in vivo. In kind it is ADME, organism-based. The gist of the method:
as §1

Data set [10] deals with Lung. Nature of the data set: Biodistribution in Sprague-Dawley rat lungs assessed per gram of tissue at 1 MBq, iv after 0.5 hrs. Format: ADME, organism-based. The following applies: in vivo. The method, boiled down: as §1
Data set [11] deals with Lung. Nature of the data set: Biodistribution in Sprague-Dawley rat lungs assessed per gram of tissue at 1 MBq, iv after 1 hr. Format: ADME, organism-based. The following applies: in vivo. The gist of the method: as §1
Data set [12] concerns Lung. Description: Biodistribution in Sprague-Dawley rat lungs assessed per gram of tissue at 1 MBq, iv after 4 hrs. In kind it is ADME, organism-based. The following applies: in vivo. The method, boiled down: as §1
Data set [13] deals with Spleen. Description: Biodistribution in Sprague-Dawley rat spleen assessed per gram of tissue at 1 MBq, iv after 0.25 hrs. The settings on record: in vivo. Format: ADME, organism-based. The gist of the method: as §1
In data set [14] the test system is Spleen. Description: Biodistribution in Sprague-Dawley rat spleen assessed per gram of tissue at 1 MBq, iv after 0.5 hrs. In kind it is ADME, organism-based. The following applies: in vivo. The method, boiled down:
as §1

For data set [15], the system named is Spleen. Description: Biodistribution in Sprague-Dawley rat spleen assessed per gram of tissue at 1 MBq, iv after 1 hr. In kind it is ADME, organism-based. The settings on record: in vivo. The method, boiled down:
as §1

Data set [16] has as its system Spleen. Nature of the data set: Biodistribution in Sprague-Dawley rat spleen assessed per gram of tissue at 1 MBq, iv after 4 hrs. In kind it is ADME, organism-based. The settings on record: in vivo. The method, boiled down:
as §1

Data set [17] concerns Liver. Nature of the data set: Biodistribution in Sprague-Dawley rat liver assessed per gram of tissue at 1 MBq, iv after 0.25 hrs. The settings on record: in vivo. In kind it is ADME, organism-based. The gist of the method: as §1
Data set [18] has as its system Liver. Nature of the data set: Biodistribution in Sprague-Dawley rat liver assessed per gram of tissue at 1 MBq, iv after 0.5 hrs. In kind it is ADME, organism-based. The following applies: in vivo. The method, boiled down: as §1
Data set [19] relates to Liver. Description: Biodistribution in Sprague-Dawley rat liver assessed per gram of tissue at 1 MBq, iv after 1 hr. In kind it is ADME, organism-based. The following applies: in vivo. The method, boiled down:
as §1

The subject of data set [20] is Liver. Nature of the data set: Biodistribution in Sprague-Dawley rat liver assessed per gram of tissue at 1 MBq, iv after 4 hrs. In kind it is ADME, organism-based. The following applies: in vivo. The method, boiled down:
as §1

Data set [21] deals with Adrenal. Description: Biodistribution in Sprague-Dawley rat adrenals assessed per gram of tissue at 1 MBq, iv after 0.25 hrs. Format: ADME, organism-based, Adrenal tissue. The settings on record: in vivo. The method, boiled down: as §1
The test system of data set [22] is Adrenal. Description: Biodistribution in Sprague-Dawley rat adrenals assessed per gram of tissue at 1 MBq, iv after 0.5 hrs. Format: ADME, organism-based, Adrenal tissue. The following applies: in vivo. The gist of the method:
as §1

Data set [23] relates to Adrenal. Nature of the data set: Biodistribution in Sprague-Dawley rat adrenals assessed per gram of tissue at 1 MBq, iv after 1 hr. In kind it is ADME, organism-based, Adrenal tissue. The following applies: in vivo. The gist of the method: as §1
Data set [24] has as its system Adrenal. Nature of the data set: Biodistribution in Sprague-Dawley rat adrenals assessed per gram of tissue at 1 MBq, iv after 4 hrs. In kind it is ADME, organism-based, Adrenal tissue. The following applies: in vivo. The gist of the method: as §1
Data set [25] in a line: Biodistribution in Sprague-Dawley rat testis assessed per gram of tissue at 1 MBq, iv after 0.25 hrs. Format: ADME, organism-based. The following applies: in vivo. The gist of the method: as §1
A short description of data set [26]: Biodistribution in Sprague-Dawley rat testis assessed per gram of tissue at 1 MBq, iv after 0.5 hrs. Format: ADME, organism-based. The following applies: in vivo. The gist of the method:
as §1

The nature of data set [27]: Biodistribution in Sprague-Dawley rat testis assessed per gram of tissue at 1 MBq, iv after 1 hr. In kind it is ADME, organism-based. The following applies: in vivo. The method, boiled down: as §1
Data set [28] in a line: Biodistribution in Sprague-Dawley rat testis assessed per gram of tissue at 1 MBq, iv after 4 hrs. In kind it is ADME, organism-based. The settings on record: in vivo. The gist of the method:
as §1

The test system of data set [29] is Blood. Description: Biodistribution in Sprague-Dawley rat blood at 1 MBq, iv after 0.25 hrs. In kind it is ADME, organism-based. The settings on record: in vivo. The gist of the method: as §1
In data set [30] the test system is Blood. Nature of the data set: Biodistribution in Sprague-Dawley rat blood at 1 MBq, iv after 4 hrs. Format: ADME, organism-based. The following applies: in vivo. The gist of the method: as §1
The test system of data set [31] is Femur. Nature of the data set: Biodistribution in Sprague-Dawley rat femur at 1 MBq, iv after 0.25 hrs. Format: ADME, organism-based. The settings on record: in vivo. The gist of the method:
as §1

Data set [32] deals with Femur. Nature of the data set: Biodistribution in Sprague-Dawley rat femur at 1 MBq, iv after 4 hrs. In kind it is ADME, organism-based. The following applies: in vivo. The gist of the method: as §1
Data set [33] in a line: Metabolic stability in Sprague-Dawley rat plasma assessed as drug remaining at 30 MBq after 0.25 hrs by Radio-HPLC analysis. The following applies: read-out: Stability. In kind it is ADME, cell-free. The gist of the method: (§2)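 Rats received 30 MBq tracer and were sampled at 0.25, 0.5, 1 and 4 h. Plasma was diluted with water containing unlabeled carrier and KF and injected directly. Frontal cortex or olfactory bulb was sonicated in acetonitrile/water 1:1 with carrier and KF, centrifuged, and the supernatant diluted. Radio-HPLC used a precolumn switched to C18 with a CH3CN/0.05 M sodium acetate pH 5.5 gradient. Result is % parent remaining.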

Data set [34] can be described thus: Metabolic stability in Sprague-Dawley rat frontal cortex assessed as drug remaining at 30 MBq after 0.25 hrs by Radio-HPLC analysis. Format: ADME, tissue-based. The settings on record: read-out: Stability. The method, boiled down:
as §2

Data set [35] in a line: Metabolic stability in Sprague-Dawley rat frontal cortex assessed as drug remaining at 30 MBq after 4 hrs by Radio-HPLC analysis. The settings on record: read-out: Stability. In kind it is ADME, tissue-based. The gist of the method: as §2
The nature of data set [36]: Lipophilicity, log p at pH 7.5. In kind it is physicochemical. The settings on record: buffer. The method, boiled down: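 RP-HPLC on a C18 column with methanol/0.1 M phosphate buffer pH 7.5 (60/40) at 1 mL/min. Samples were dissolved in methanol. log P7.5 was estimated by comparing retention time with that of reference compounds of known log P.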
Data set [37] concerns the target T1, Translocator protein (Rattus norvegicus, UniProt P16257). Description: Displacement of [3H]PK11195 from peripheral benzodiazepine receptor in rat kidney membrane. Format: cell membranes. On the technique in general: In a radioligand displacement assay an active substance lowers the binding of a labelled ligand.
For data set [38], the target named is T1, Translocator protein. Nature of the data set: Displacement of [3H]Ro 5-4864 from peripheral benzodiazepine receptor in rat kidney membrane. In kind it is cell membranes.
Data set [39] is described as follows: Displacement of [3H]flumazenil from central benzodiazepine receptor in rat brain cortex membrane. In kind it is cell membranes. The method, boiled down: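 Rat brain cortex membranes (100-150 µg protein) were incubated in triplicate at 25 °C for 45 min with [3H]flumazenil (2 nM) and 7 ligand concentrations (10^-10 to 10^-5 M). Nonspecific binding was set with flumazenil 20 µM. Assays were filtered, washed with ice-cold Tris/HCl pH 7.4 and counted. Ki was derived from IC50 by Cheng-Prusoff.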

Structures are written as SMILES.

T1 sequence (P16257 whole entry, looked up): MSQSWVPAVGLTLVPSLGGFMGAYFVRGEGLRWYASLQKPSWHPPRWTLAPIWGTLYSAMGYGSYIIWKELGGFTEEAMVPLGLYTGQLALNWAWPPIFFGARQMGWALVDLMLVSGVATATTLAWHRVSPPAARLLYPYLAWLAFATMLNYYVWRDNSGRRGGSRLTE

As to `CCN(CC)C(=O)Cc1c(-c2ccc(OCCC[18F])cc2)nc2ccc(Cl)cn12`, the Drug uptake stood at 4.3 %ID in the data set on Kidney [1]; 5 %ID with Kidney [2]; 3.7 %ID with Kidney [3]; 1.8 %ID in the data set on Kidney [4]; 7.8 %ID with Heart [5]; 8.3 %ID in the data set on Heart [6]. The Drug uptake in the data set on Heart [7] is listed as 6.4 %ID; with Heart [8], 2.9 %ID; in the data set with Lung [9], 12.3 %ID; in the data set with Lung [10] it was 7.7 %ID; with Lung [11], 4.1 %ID; in the data set with Lung [12], 2.2 %ID. Further, the Drug uptake in the data set with Spleen [13] turned out to be 5.5 %ID; in the data set with Spleen [14], 6 %ID; with Spleen [15] it was 4.5 %ID; with Spleen [16], 2.5 %ID; with Liver [17] it was 1.08 %ID; in the data set on Liver [18] it was 0.79 %ID. Further, the Drug uptake with Liver [19] is recorded as 0.61 %ID; in the data set on Liver [20], 0.3 %ID; with Adrenal [21], 8.5 %ID; in the data set on Adrenal [22] it was 11.8 %ID; in the data set with Adrenal [23], 9.6 %ID; in the data set with Adrenal [24], 11.4 %ID. In addition, the Drug uptake was determined as 0.33 %ID in data set [25]; 0.43 %ID in data set [26]; 0.41 %ID in [27]; 0.53 %ID in data set [28]; 0.3 % ID/g in the data set with Blood [29]; 0.1 % ID/g in the data set with Blood [30]. Besides, the Drug uptake in the data set on Femur [31] came out at 0.6 % ID/g; in the data set on Femur [32] it was 2.2 % ID/g. The remaining at 0.25 h in [33] was 10%; in data set [34], 55%. Besides, in data set [35], the remaining at 4 h came to 30%.
On to `CCN(CC)C(=O)Cc1c(-c2ccc(OCCCF)cc2)nc2ccc(Cl)cn12`, for which the logD (commonly the decadic logarithm of the distribution of all forms, ionised or not, between an organic phase and buffer at a given pH) in data set [36] amounted to 3.2. The values for the Ki (at Translocator protein [37]; on Translocator protein [38]; in [39]) were 3.7 nM, 4.2 nM and 800 nM, respectively.
For `CCN(CC)C(=O)Cc1c(-c2ccc(OCCF)cc2)nc2ccc(Cl)cn12`, in that order: 2.7, 5.8 nM, 3.3 nM and 790 nM.

Values taken from ChEMBL document CHEMBL1155010, “Synthesis and biological evaluation of substituted [18F]imidazo[1,2-a]pyridines and [18F]pyrazolo[1,5-a]pyrimidines for the study of the peripheral benzodiazepine receptor using positron emission tomography” (J Med Chem, 2008).
